Assay results gathered from unrelated publications.
Compare with care: the assays were run in different laboratories.

SMILES	system	setting	quantity	value
Cc1c(S(=O)(=O)N2CCn3nccc3C2)cc(C(=O)NCc2c(F)ccnc2N2CCCC2)n1C	PAMPA		Papp	16.8 ×10⁻⁶ cm/s
COc1nc(-c2cccc(-c3ccccc3)c2C)ccc1CNCCNC(=O)CCCCCCCCCCC(=O)N1CCN(CCNC(=O)c2cc3c(=O)n4cccc(C)c4nc3n(CCc3cccs3)c2=N)CC1	male Sprague-Dawley rat, plasma	intraperitoneal, 4 mg/kg	AUC(0-t)	2440 ng·h/mL
CN(C)C(=O)c1cc2cnc(Nc3ccc(N4CCNCC4)cn3)nc2n1C1CCCC1	male Sprague-Dawley rat, plasma	intraperitoneal, 100 mg/kg	AUC	12200 ng·h/mL
CCOCC(=O)N1CCC[C@H](C(=O)NCc2nc(-c3ccc(C)nc3)cs2)C1	male Sprague-Dawley rat, plasma	oral, 3 mg/kg	AUC	32 µM·h
C[C@H]1Oc2cc(cnc2N)-c2c(nn(C)c2C#N)CN(C)C(=O)c2ccc(F)cc21	male Sprague-Dawley rat, plasma	oral, 5 mg/kg, single dose	AUC(0-inf)	1870 ng·h/mL
CCOCC(=O)N1CCC[C@H](C(=O)NCc2nc(-c3ccc(C#N)nc3)cs2)C1	male Sprague-Dawley rat, plasma	oral, 3 mg/kg	AUC	21 µM·h
C=C(CC(=O)OCOC(=O)OC(C)C)C(=O)OCOC(=O)OC(C)C	PAMPA	10 µM, 4 h, pH 7.4	Papp	> 10 ×10⁻⁶ cm/s
NCCOCC(=O)N1CCC[C@H](C(=O)NCc2nc(-c3ccc(C(F)(F)F)cc3)cs2)C1	male Sprague-Dawley rat, plasma	oral, 3 mg/kg	AUC	0.071 µM·h
C=C(CC(=O)OCc1oc(=O)oc1C)C(=O)O	PAMPA	10 µM, 4 h	Papp	~15 ×10⁻⁶ cm/s
